# Results taken from ChEMBL document CHEMBL1121744, “Synthesis and antihypertensive activity of a series of 8-substituted 1-oxa-3,8-diazaspiro[4.5]decan-2-ones” (J Med Chem, 1981).
# “And” between values parts separate entries of the source, which are not always exact repeats. Equal values may be shown once. The source made the active and inactive calls. The rule behind the calls is not given here.
# What was measured:
# Rattus norvegicus [1] = test: The antihypertensive activity as percentage fall in systolic blood pressure in spontaneously hypertensive rats after a period of 2 hr for a dose of 50 mg/kg po
# [2] = (§1) Distribution coefficient between 1-Octanol and phosphate buffer at pH7.4; format: physicochemical; details: 1-octanol/phosphate buffer, pH 7.4
# Procedure, shortened: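 Octanol/buffer distribution measured at pH 7.4 in phosphate with sodium chloride. Either HPLC (0.004 M) or shake flask.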
# Rattus norvegicus [3] = test: The antihypertensive activity as percentage fall in systolic blood pressure in spontaneously hypertensive rats after a period of 1 hr for a dose of 50 mg/kg po
# Rattus norvegicus [4] = test: The antihypertensive activity as percentage fall in systolic blood pressure in spontaneously hypertensive rats after a period of 4 hr for a dose of 75 mg/kg po; NS=Not significant; format: functional, organism-based; parameters: dose 75 mg/kg; details: Artery
# Procedure, shortened: (§2)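 Male Okamoto-Aoki SHR, trained, in groups of four matched for systolic pressure, with a concurrent vehicle control group. Oral dosing on two consecutive mornings, in water as solution or suspension at 0.1 mL/10 g. On day 2 rats were restrained at 30.0 ± 1.0 °C. Tail-cuff systolic pressure, four traces per rat, read at each hour. Per cent fall versus control; 1-tail t test, p ≤ 0.05.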
# Rattus norvegicus [5] = test: The antihypertensive activity as percentage fall in systolic blood pressure in spontaneously hypertensive rats after a period of 3 hr for a dose of 75 mg/kg po; NS=Not significant; format: functional, organism-based; parameters: dose 75 mg/kg; details: Artery
# Procedure, shortened: as §2
# Rattus norvegicus [6] = test: Antihypertensive activity as percentage fall in systolic blood pressure in spontaneously hypertensive rats after a period of 4 hr for a dose of 50 mg/kg; format: functional, organism-based; parameters: dose 50 mg/kg; details: Artery
# Procedure, shortened: (§3)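 Male Okamoto-Aoki SHR, trained, in groups of four matched for mean systolic pressure; one group per run received water vehicle. Oral dosing in water (0.1 mL per 10 g) on two consecutive mornings. After the day-2 dose, rats were restrained at 30.0 ± 1.0 °C. Systolic pressure was read by tail cuff (inflated to 300 mmHg, first pulse) at 1–4 h. % fall is versus the untreated control group, by 1-tail t test (p ≤ 0.05).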
# Rattus norvegicus [7] = test: Antihypertensive activity as percentage fall in systolic blood pressure in spontaneously hypertensive rats after a period of 3 h for a dose of 50 mg/kg; format: functional, organism-based; parameters: dose 50 mg/kg; details: Artery
# Procedure, shortened: as §3
# Rattus norvegicus [8] = test: The antihypertensive activity as percentage fall in systolic blood pressure in spontaneously hypertensive rats after a period of 3 hr for a dose of 100 mg/kg po; format: functional, Artery
# Procedure, shortened: as §3
# Rattus norvegicus [9] = test: The antihypertensive activity as percentage fall in systolic blood pressure in spontaneously hypertensive rats after a period of 2 hr for a dose of 100 mg/kg po; format: functional, Artery
# Procedure, shortened: as §3
# Rattus norvegicus [10] = test: The antihypertensive activity as percentage fall in systolic blood pressure in spontaneously hypertensive rats after a period of 1 hr for a dose of 100 mg/kg po; format: functional, Artery
# Procedure, shortened: as §3
# Rattus norvegicus [11] = test: The antihypertensive activity as percentage fall in systolic blood pressure in spontaneously hypertensive rats after a period of 4 hr for a dose of 100 mg/kg po; NS=Not significant; format: functional, organism-based; parameters: dose 100 mg/kg; details: Artery
# Procedure, shortened: as §3
# [12] = as §1; format: physicochemical; details: 1-octanol/phosphate buffer, pH 7.4; remark: listed apart in the source
# Rattus norvegicus [13] = test: Antihypertensive activity as percentage fall in systolic blood pressure in spontaneously hypertensive rats after a period of 2 hr for a dose of 50 mg/kg; format: functional, organism-based; parameters: dose 50 mg/kg; details: Artery
# Procedure, shortened: as §3
# Rattus norvegicus [14] = test: Antihypertensive activity as percentage fall in systolic blood pressure in spontaneously hypertensive rats after a period of 1 hr for a dose of 50 mg/kg po; format: functional, organism-based; parameters: dose 50 mg/kg; details: Artery
# Procedure, shortened: as §3
# Rattus norvegicus [15] = test: The antihypertensive activity as percentage fall in systolic blood pressure in spontaneously hypertensive rats after a period of 4 hr for a dose of 50 mg/kg po
# Rattus norvegicus [16] = test: Percentage fall in systolic blood pressure in spontaneously hypertensive rats after 3 h following 50 mg/kg p.o.; format: functional, Artery; details: route oral
# Procedure, shortened: as §3
# Rattus norvegicus [17] = test: Percentage fall in systolic blood pressure in spontaneously hypertensive rats after 2 hr following 50 mg/kg p.o.; format: functional, Artery; details: route oral, 50 mg/kg
# Procedure, shortened: as §3
# Rattus norvegicus [18] = test: The antihypertensive activity as percentage fall in systolic blood pressure in spontaneously hypertensive rats after a period of 3 hr for a dose of 50 mg/kg po
# Rattus norvegicus [19] = test: Antihypertensive activity as percentage fall in systolic blood pressure in spontaneously hypertensive rats after a period of 1 hr for a dose of 50 mg/kg; format: functional, Artery
# Procedure, shortened: as §3
# [20] = molecular target: T1, Adrenergic receptor alpha-1 (Rattus norvegicus, UniProt P15823+P23944+P43140); test: Antagonistic potency of compound for Alpha-1 adrenergic receptor; format: functional
# T1 sequence (P15823 whole entry): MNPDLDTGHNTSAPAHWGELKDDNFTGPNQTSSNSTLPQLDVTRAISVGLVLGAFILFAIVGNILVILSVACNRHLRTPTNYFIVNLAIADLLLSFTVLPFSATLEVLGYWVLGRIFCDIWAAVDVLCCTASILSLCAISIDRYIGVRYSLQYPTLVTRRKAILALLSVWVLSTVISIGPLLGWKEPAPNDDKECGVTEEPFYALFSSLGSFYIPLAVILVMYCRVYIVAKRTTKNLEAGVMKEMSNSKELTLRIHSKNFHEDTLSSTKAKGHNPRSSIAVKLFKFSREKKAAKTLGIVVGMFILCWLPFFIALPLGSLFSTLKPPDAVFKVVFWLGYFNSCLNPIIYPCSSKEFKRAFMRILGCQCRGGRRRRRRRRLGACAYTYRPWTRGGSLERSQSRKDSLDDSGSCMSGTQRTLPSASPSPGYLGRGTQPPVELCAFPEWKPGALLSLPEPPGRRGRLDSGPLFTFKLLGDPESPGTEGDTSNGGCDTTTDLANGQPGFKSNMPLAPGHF
# T1 sequence (P23944 whole entry): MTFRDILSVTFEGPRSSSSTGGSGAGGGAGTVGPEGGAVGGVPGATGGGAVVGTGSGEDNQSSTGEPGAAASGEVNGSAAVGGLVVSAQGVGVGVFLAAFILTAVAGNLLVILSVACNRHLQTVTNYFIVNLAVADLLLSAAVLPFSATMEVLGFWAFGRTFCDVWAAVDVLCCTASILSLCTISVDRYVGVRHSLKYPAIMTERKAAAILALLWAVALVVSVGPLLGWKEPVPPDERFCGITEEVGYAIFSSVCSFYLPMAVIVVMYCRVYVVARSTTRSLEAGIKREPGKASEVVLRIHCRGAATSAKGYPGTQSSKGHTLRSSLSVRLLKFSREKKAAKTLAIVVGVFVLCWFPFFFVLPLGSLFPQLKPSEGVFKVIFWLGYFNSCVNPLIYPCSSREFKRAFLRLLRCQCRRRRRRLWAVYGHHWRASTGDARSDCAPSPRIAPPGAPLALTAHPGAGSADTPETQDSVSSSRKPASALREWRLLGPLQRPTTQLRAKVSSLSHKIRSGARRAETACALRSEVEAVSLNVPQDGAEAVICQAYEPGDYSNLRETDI
# T1 sequence (P43140 whole entry): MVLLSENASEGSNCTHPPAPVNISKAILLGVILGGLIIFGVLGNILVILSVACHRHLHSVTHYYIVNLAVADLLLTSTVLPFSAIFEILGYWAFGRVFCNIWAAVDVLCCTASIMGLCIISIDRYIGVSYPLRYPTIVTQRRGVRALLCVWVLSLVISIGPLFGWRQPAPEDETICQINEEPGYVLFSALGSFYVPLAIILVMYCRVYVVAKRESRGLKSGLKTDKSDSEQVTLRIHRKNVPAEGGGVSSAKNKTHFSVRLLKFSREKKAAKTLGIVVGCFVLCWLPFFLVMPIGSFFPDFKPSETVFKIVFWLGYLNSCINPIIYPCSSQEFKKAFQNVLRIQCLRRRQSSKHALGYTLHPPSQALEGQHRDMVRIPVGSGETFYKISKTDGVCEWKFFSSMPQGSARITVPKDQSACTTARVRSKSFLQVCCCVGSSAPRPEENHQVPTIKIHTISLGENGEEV
# [21] = molecular target: T2, Adrenergic receptor alpha-2 (Rattus norvegicus, UniProt P22086+P19328+P22909); test: Antagonistic potency of compound for Alpha-2 adrenergic receptor; format: functional
# T2 sequence (P22086 whole entry): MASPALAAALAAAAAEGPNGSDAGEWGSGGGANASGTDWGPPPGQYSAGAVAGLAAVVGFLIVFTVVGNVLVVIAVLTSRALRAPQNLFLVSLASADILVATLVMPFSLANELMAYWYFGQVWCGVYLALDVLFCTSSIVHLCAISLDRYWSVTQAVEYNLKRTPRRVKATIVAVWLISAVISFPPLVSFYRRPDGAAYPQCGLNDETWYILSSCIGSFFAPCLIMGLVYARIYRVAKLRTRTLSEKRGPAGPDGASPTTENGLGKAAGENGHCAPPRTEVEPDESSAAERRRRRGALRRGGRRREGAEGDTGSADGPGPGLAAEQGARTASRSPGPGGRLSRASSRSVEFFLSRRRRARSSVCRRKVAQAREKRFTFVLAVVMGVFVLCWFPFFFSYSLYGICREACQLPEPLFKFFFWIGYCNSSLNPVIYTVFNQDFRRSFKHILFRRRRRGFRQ
# T2 sequence (P19328 whole entry): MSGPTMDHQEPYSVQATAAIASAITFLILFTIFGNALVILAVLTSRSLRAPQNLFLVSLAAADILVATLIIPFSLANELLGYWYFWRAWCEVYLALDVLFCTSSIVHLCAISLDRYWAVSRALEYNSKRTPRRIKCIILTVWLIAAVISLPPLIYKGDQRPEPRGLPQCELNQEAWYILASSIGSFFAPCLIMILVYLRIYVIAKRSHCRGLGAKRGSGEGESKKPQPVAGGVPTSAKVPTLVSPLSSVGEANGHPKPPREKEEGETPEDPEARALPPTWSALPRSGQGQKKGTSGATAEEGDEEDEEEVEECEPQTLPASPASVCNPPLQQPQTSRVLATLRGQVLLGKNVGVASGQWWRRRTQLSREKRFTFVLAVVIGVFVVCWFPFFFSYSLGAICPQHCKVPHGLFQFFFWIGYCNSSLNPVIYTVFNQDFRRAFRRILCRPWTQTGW
# T2 sequence (P22909 whole entry): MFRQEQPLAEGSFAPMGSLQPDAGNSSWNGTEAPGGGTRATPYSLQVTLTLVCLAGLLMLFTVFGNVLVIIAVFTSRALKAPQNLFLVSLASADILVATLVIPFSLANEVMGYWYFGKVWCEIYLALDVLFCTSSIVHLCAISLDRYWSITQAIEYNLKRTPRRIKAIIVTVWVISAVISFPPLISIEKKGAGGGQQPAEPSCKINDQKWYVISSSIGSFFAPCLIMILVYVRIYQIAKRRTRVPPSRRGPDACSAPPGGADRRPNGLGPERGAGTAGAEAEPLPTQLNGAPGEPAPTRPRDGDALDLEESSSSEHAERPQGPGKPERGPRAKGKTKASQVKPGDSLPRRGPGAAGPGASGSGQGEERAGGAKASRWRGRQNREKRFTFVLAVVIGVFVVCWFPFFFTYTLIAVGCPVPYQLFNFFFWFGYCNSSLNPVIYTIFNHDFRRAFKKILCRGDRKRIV
structure (smiles),measurement,setting,value
CC(C)N1CC2(CCN(CCc3c[nH]c4ccccc34)CC2)OC1=O,Decrease in blood pressure,Rattus norvegicus [1],9%
same,logD,[2],2.4
same,Decrease in blood pressure,Rattus norvegicus [3],22%
same,Decrease in blood pressure,Rattus norvegicus [4],inactive
same,Decrease in blood pressure,Rattus norvegicus [5],inactive
CC1NC(=O)OC12CCN(CC(O)C1COc3ccccc3O1)CC2 (centres undefined),Decrease in blood pressure,Rattus norvegicus [6],Not significant
same,Decrease in blood pressure,Rattus norvegicus [7],Not significant
same,Decrease in blood pressure,Rattus norvegicus [8],14%
same,Decrease in blood pressure,Rattus norvegicus [9],15%
same,Decrease in blood pressure,Rattus norvegicus [10],15%
same,Decrease in blood pressure,Rattus norvegicus [11],inactive
same,logD,[12],1.21
same,Decrease in blood pressure,Rattus norvegicus [13],Not significant
same,Decrease in blood pressure,Rattus norvegicus [14],Not significant
CCC1NC(=O)OC12CCN(CCc1c[nH]c3ccccc13)CC2 (centres undefined),Decrease in blood pressure,Rattus norvegicus [15],22%
same,Decrease in blood pressure,Rattus norvegicus [1],27%
same,Decrease in blood pressure,Rattus norvegicus [16],17%
same,Decrease in blood pressure,Rattus norvegicus [17],27% and 26%
same,Decrease in blood pressure,Rattus norvegicus [18],17%
same,logD,[2],1.95
same,Decrease in blood pressure,Rattus norvegicus [19],39%
same,pA2,[20],7.6
same,Decrease in blood pressure,Rattus norvegicus [3],23%
same,pA2,[21],6
